The values that follow come from publication PMC6323139 (Bioorganic & medicinal chemistry, 2017).

Entries after “also recorded” stand apart in the source; their conditions may differ.

What all share (format): biochemical
In assay [1] the target is T1, MIF (Homo sapiens, UniProt P14174).
T1 sequence (P14174 2-115 limits assumed): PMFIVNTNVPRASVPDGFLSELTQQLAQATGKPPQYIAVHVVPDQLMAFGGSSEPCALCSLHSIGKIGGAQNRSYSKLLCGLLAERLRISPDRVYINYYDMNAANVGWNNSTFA
In words: Preincubation assay. The note with it: for Reversibility of inhibition: concluded from preincubation and dilution experiments; for Change in IC50 between preincubation times: preincubated with MIF (340 nM) for 2 or 40 min, inhibitor 125–0 μM. Put shortly:
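His-tagged MIF (340 nM final, in boric acid pH 6.2) was preincubated 2 or 40 min with test compound (125–0 µM, 1.6-fold series, 5% DMSO). 0.5 mM 4-HPP (equilibrated overnight in ammonium acetate pH 6.0) was added, A306 followed, and IC50 curves made. For dilution, 34 µM MIF plus 125 µM compound was diluted 100-fold into 4-HPP/boric acid, with a DMSO-only control and absorbance tracked.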

Assay [2] concerns the target T1, MIF. In words: Enzyme kinetic evaluation at increasing 4-HPP concentrations. The note with it: concluded from Vmax app. and Khalf app. In a few lines:
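Initial velocities were taken from the linear slope of absorbance at 306 nm. Conditions were His-tagged recombinant MIF at 340 nM in boric acid pH 6.2, with 4-HPP at 0–2.56 mM (1.25× dilutions) and test compound at 0, 6.25 or 12.5 µM in 5% DMSO. Velocity versus substrate was fitted to an allosteric sigmoidal model, giving Vmax app., Hill slope and Kprime app. Khalf app. was calculated from Kprime and the Hill slope.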

For assay [3], the target named is T1, MIF. The assay is described as follows: Dilution experiment. As to conditions: MIF 34 μM with 125 μM inhibitor, diluted 100x in substrate solution. In a few lines: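 Recombinant His-tagged MIF, purified on His-Trap resin, was premixed at 34 µM with 125 µM test compound in 5% DMSO. The mix was diluted 100-fold into boric acid containing 0.5 mM 4-HPP. The 4-HPP stock was made in 50 mM ammonium acetate pH 6.0 and equilibrated overnight at room temperature. Enol-borate absorbance at 306 nm was plotted against time. The control used 5% DMSO without inhibitor.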

In the case of `CCCCCCCCCCCCN1C(=O)CC2C(=C(N)Oc3ccccc32)C1=O` (stereo not drawn) [Compound 10], at MIF [1], the Reversibility of inhibition result is on record as “reversible inhibitors” and the “Change in IC50 between preincubation times” value was “No difference in IC50; also recorded: No significant change in IC50 value”. On MIF [2], the “Mechanism of inhibition (competition with substrate 4-HPP)” value was “no direct competition between the substrate 4-HPP and the inhibitor; also recorded: does not bind in direct competition with the substrate 4-HPP”. Moreover, the “MIF enzyme activity after dilution of the enzyme-inhibitor mixture” value on MIF [3] is listed as “activity of MIF could be recovered after dilution; also recorded: Diluting the inhibitor recovered the enzyme activity”.
Consider `Cc1ccc2c(c1)OC(N)=C1C(=O)N(CCc3c[nH]c4ccccc34)C(=O)CC12` (stereo not drawn) [Compound 17], for which, on MIF [1], the Reversibility of inhibition entry is on record as “reversible inhibitors” and the “Change in IC50 between preincubation times” value is given as “No difference in IC50”.
